* marks the point of attachment. DOTA = O=C(O)CN1CCN(CC(=O)O)CCN(CC(=O)*)CCN(CC(=O)O)CC1; Cy5.5 = Cy5.5 near-infrared fluorescence dye
Columns and labels:
glioblastomas = details: 90 of 139 patients; white light comparison 47 (36 %) of 131 patients; cited from earlier work
U251-Luc tumors [1] = assay: NIR optical imaging, orthotopic U251-Luc tumors; format: in vivo, nude mice; details: 24 h after tail vein injection, 10 μg
Method in brief: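 Orthotopic xenograft made with 3×10⁶ U251-Luc cells stereotaxically implanted in male nude mice (8–10 weeks; 3 mm deep, 1 mm right, 2.5 mm behind bregma). Bioluminescence check on day 10. Tail-vein injection of 10 μg Cy5.5-labeled probe (n=12). NIR imaging at 1, 4 and 24 h (ex 675 nm/30 nm bandwidth, em 695–770 nm); tissues analyzed ex vivo at 24 h. Manual ROI, photons/s/cm².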

U87-Luc tumors [2] = format: in vivo, nude mice; details: 10 μg
Method in brief: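 Male nude mice (8–10 weeks) had 1×10⁶ U87-Luc cells implanted stereotaxically (3 mm deep, 1 mm right, 2.5 mm behind bregma). Tumor take was checked by bioluminescence on day 10 (iv d-luciferin 4 mg/kg). Cy5.5-labeled test probe or scrambled control, 10 μg, given by tail vein. NIR imaging at 1, 4 and 24 h (ex 675 nm, em 695–770 nm). Mice killed at each time point (n=4); organs weighed and imaged ex vivo. Manual ROI, photons/s/cm².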

U87-Luc tumors [3] = assay: μPET/CT imaging, orthotopic U87-Luc tumors; format: in vivo, nude mice; details: 1 and 24 h after tail vein injection, 7.4 MBq
Method in brief: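 Orthotopic U87-Luc nude mice (n=4; 1×10⁶ cells implanted stereotaxically) received ⁶⁴Cu-labeled probe, 7.4 MBq (200 μCi, 0.5–1.0 μg), by tail vein. μPET/CT imaging at 1 and 24 h. Mean activities computed within ROIs drawn on tumor and normal brain, with a 1%-injected-dose standard placed beside the animal.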

[4] = test system: U87-Luc tumors (EphB4, CD31 staining); assay: Fluorescence microscopy of excised brain sections, U87-Luc tumors; format: in vivo, nude mice; details: EphB4 expression only in tumor microvessels
Method in brief: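 Brains with implanted tumor excised from probe-injected nude mice after μPET/CT, snap-frozen, cut at 4 μm. Sections fixed in 4% paraformaldehyde 20 min RT, blocked in 10% goat serum 30 min, and incubated overnight at 4 °C with rabbit anti-human EphB4 (1:100) and rat anti-mouse CD31 (1:50). Alexa 488/594 secondaries (1:500), DAPI counterstain, fluorescence microscopy.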

U251-Luc tumors [5] = assay: μPET/CT imaging with blocking experiment, orthotopic U251-Luc tumors; format: in vivo, nude mice
Method in brief: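 In orthotopic U251-Luc nude mice (n=3), ⁶⁴Cu-labeled probe (7.4 MBq, 0.5–1.0 μg) was given by tail vein, alone or with 50 μg/mouse of unlabeled probe for blocking. μPET/CT at 1 and 24 h. ROIs drawn on tumor, normal brain and a standard holding 1% of the injected dose. Tumor/normal-brain voxel intensity ratio taken from 3D ROIs, reported with SD; Student t test.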

## NCC(=O)CCC(=O)O [5-aminolevulinic acid]
glioblastomas
  Patients with completely resected glioblastoma: 65%

## Cy5.5-TNYL-RAWK-DOTA: TNYL-RAW with Cy5.5 at the N-terminus and DOTA at the C-terminus ({Cy5.5}-TNYLFSPNGPIARAWK(DOTA)-NH2)
U251-Luc tumors [1]
  Cy5.5 NIR fluorescence visualization of tumor in mouse brain: clearly visualized
U87-Luc tumors [2]; U87-Luc tumors, 1, 4 and 24 h after intravenous injection
  Brain tumor uptake clearly shown in NIR fluorescence imaging: clearly shown
U87-Luc tumors [2]; U87-Luc, 24 h after tail vein injection
  Cy5.5 NIR fluorescence visualization of tumor in mouse brain: clearly visualized

## Cy5.5-TNYL-RAWK-^64Cu-DOTA: ^64Cu-labeled Cy5.5-TNYL-RAWK-DOTA, dual-labeled PET/optical probe ({Cy5.5}-TNYLFSPNGPIARAWK(DOTA)-NH2; also: DOTA holds 64Cu)
U87-Luc tumors [3]
  μPET/CT visualization of tumors: clearly visualized
[4]
  Binding site in tumor sections (Cy5.5 signal colocalization): bound only to the tumor microvessels
U251-Luc tumors [5]; 1 and 24 h, coinjected cold Cy5.5-TNYL-RAWK-DOTA 50 μg/mouse
  μPET/CT visualization of tumors, with cold peptide: barely discernible
U251-Luc tumors [5]; 1 and 24 h after radiotracer injection, 7.4 MBq
  μPET/CT visualization of tumors, absence of cold peptide: clearly visualized
